ChEMBL document CHEMBL3091343, “Nicotinamide phosphoribosyltransferase inhibitors, design, preparation, and structure-activity relationship” (J Med Chem, 2013)

What was measured:
[1] = test system: A2780; test: Cytotoxicity against human A2780 cells assessed as growth inhibition after 72 hrs by WST-1 assay; format: functional, cell-based; conditions: A2780, 72 h
[2] = test system: MCF7; test: Cytotoxicity against human MCF-7 cells assessed as growth inhibition after 72 hrs by WST-1 assay; format: functional, cell-based; conditions: MCF7, 72 h
[3] = target: Nicotinamide phosphoribosyltransferase (Homo sapiens, UniProt P43490); test: Inhibition of NAMPT in human HepG2 cells using [14C]-nicotinamide/PRPP as substrate assessed as formation of [14C]-nicotinamide mononucleotide after 1 hr by liquid scintillation counting analysis; format: cell-based
[4] = test system: HCT-116; test: Cytotoxicity against human HCT116 cells assessed as growth inhibition after 72 hrs by WST-1 assay; format: functional, cell-based; conditions: HCT-116, 72 h
[5] = Toxicity in ip dosed NMRI mouse assessed as blood cell count administered as bid for 5 days; format: organism-based; conditions: in vivo
[6] = Cmax in NMRI mouse at 50 mg/kg, iv; format: ADME, organism-based; parameters: dose 50 mg/kg, route intravenous; conditions: in vivo
How it was run: (§1)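 Mouse PK after a single i.v. dose. Plasma proteins were precipitated with acetonitrile containing internal standard (3:1 v/v). Samples were analysed by UPLC-MS/MS on a C18 column at 40°C with an acetonitrile–0.05% formic acid gradient, using positive electrospray MRM. Parameters were derived by non-compartmental analysis.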

[7] = Apparent volume of distribution in NMRI mouse at 50 mg/kg, iv; format: ADME, organism-based; parameters: dose 50 mg/kg, route intravenous; conditions: in vivo, read-out: Vz; how it was run: as §1
[8] = Half life in NMRI mouse at 50 mg/kg, iv; format: ADME, organism-based; parameters: dose 50 mg/kg, route intravenous; conditions: in vivo; how it was run: as §1
[9] = test system: HCT-116; test: Resistance factor, ratio of IC50 for APO866-resistant human HCT116 cells to IC50 for human HCT116 cells; format: functional
[10] = Tmax in NMRI mouse at 50 mg/kg, iv; format: ADME, organism-based; parameters: dose 50 mg/kg, route intravenous; conditions: in vivo; how it was run: as §1
[11] = test system: HCT-116; test: Cytotoxicity against APO866-resistant human HCT116 cells assessed as growth inhibition after 72 hrs by WST-1 assay; format: functional, cell-based; conditions: HCT-116, 72 h
[12] = Clearance in NMRI mouse at 50 mg/kg, iv; format: ADME, organism-based; parameters: dose 50 mg/kg, route intravenous; conditions: in vivo; how it was run: as §1
[13] = AUC in NMRI mouse at 50 mg/kg, iv; format: ADME, organism-based; parameters: dose 50 mg/kg, route intravenous; conditions: plasma; how it was run: as §1
[14] = Toxicity in ip dosed NMRI mouse assessed as body weight loss administered as bid for 5 days; format: organism-based; conditions: in vivo
[15] = test system: Plasma; test: Metabolic stability in mouse plasma assessed as compound hydrolysis; format: ADME, cell-free
[16] = test system: Mus musculus; test: Toxicity in human A2780 cells xenografted NMRI/nude mouse containing large tumors assessed as effect on body weight at 5 to 10 mg/kg, ip bid administered for 10 days measured during compound administration; conditions: in vivo, 240 h
[17] = test system: Mus musculus; test: Toxicity in human A2780 cells xenografted NMRI/nude mouse containing small tumors assessed as effect on body weight at 0.63 to 2.5 mg/kg, ip bid administered for 5 days measured at day 14 relative to vehicle-treated control; format: organism-based; parameters: dose 0.63-2.5 mg/kg, route intraperitoneal; conditions: in vivo, 120 h
[18] = test system: Mus musculus; test: Toxicity in human A2780 cells xenografted NMRI/nude mouse containing large tumors assessed as effect on body weight at 3 mg/kg, ip bid administered for 10 days; conditions: in vivo

Sequence of Nicotinamide phosphoribosyltransferase (P43490 whole entry): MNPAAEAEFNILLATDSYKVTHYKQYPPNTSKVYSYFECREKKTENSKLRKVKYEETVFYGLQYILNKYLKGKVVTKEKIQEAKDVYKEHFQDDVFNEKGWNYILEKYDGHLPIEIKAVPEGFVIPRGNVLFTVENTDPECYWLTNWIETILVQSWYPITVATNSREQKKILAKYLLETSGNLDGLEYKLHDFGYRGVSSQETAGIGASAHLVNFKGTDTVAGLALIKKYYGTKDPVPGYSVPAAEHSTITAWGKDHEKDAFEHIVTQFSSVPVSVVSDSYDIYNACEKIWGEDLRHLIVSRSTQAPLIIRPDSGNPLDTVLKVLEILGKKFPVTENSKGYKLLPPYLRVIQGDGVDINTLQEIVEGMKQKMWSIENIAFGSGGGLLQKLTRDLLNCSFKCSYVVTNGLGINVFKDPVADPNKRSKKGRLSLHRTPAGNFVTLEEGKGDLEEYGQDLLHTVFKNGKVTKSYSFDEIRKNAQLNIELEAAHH

SMILES | IC50 [1] | IC50 [2] | also measured
N#C/N=C(\NCCCCCCS(=O)(=O)N(CCN1CCOCC1)OCc1ccccc1)Nc1ccncc1 | 0.053 nM | 0.63 nM | 
N#C/N=C(\NCCCCCS(=O)(=O)N(OCCN1CCOCC1)C1CCCC1)Nc1ccncc1 | 0.022 nM | 0.041 nM | 
O=C1C(=O)C(Nc2ccncc2)C1NCCCCCCS(=O)(=O)N(OCCN1CCOCC1)C1CCC1 (configuration not stated) | 0.2 nM | 29.1 nM | 
O=C1C(=O)C(Nc2ccncc2)C1NCCCCCCS(=O)(=O)N(OCCN1CCOCC1)C1CCCC1 (configuration not stated) | 0.59 nM | 13.7 nM | 
N#C/N=C(\NCCCCCCS(=O)(=O)N(CCCN1CCOCC1)C1CCCCC1)Nc1ccncc1 | 0.16 nM | 0.11 nM | IC50 [3]: 2.4 nM
O=C(NCCCCCS(=O)(=O)N(OCCN1CCOCC1)C1CCCCC1)Nc1ccncc1 | 3.4 nM | 28 nM | 
N#C/N=C(\NCCCCCCS(=O)(=O)N(OCCN1CCOCC1)C1CCCC1)Nc1ccncc1 | 0.0041 nM |  | 
N#C/N=C(\NCCCCCCS(=O)(=O)N(OCCN1CCOCC1)C1CCCCC1)Nc1cccnc1 | 0.51 nM | 2.9 nM | 
O=C(NCCCCCS(=O)(=O)N(OCCN1CCOCC1)C1CCCC1)NCc1cccnc1 | 2.7 nM | 7 nM | 
N#CN=C(NCCCCCCOc1ccc(Cl)cc1)Nc1ccncc1 [CHS-828] | 0.56 nM | 1.6 nM | 
O=C(NCCCCCS(=O)(=O)N(OCCN1CCOCC1)C1CCC1)NCc1cccnc1 | 13 nM | 49 nM | 
C[C@H](CCCCCN/C(=N\C#N)Nc1ccncc1)C(=O)NOC1CCCCC1 | 3.9 nM | 38.3 nM | 
O=C1C(=O)C(Nc2ccncc2)C1NCCCCCCS(=O)(=O)N(CCN1CCOCC1)OCC1CCCCC1 (configuration not stated) | 0.73 nM | 10.8 nM | 
O=C(NCCCCCCS(=O)(=O)N(OCCN1CCOCC1)C1CCCCC1)Nc1ccncc1 | 0.25 nM | 0.05 nM | IC50 [4]: 5.3 nM; MTD at 120 h [5]: < 10 mg/kg; Cmax [6]: 14800 ng/mL; Vd [7]: 4.6 L/kg; half-life [8]: 27 min; Ratio IC50 [9]: 128; Tmax [10]: 4.8 min; IC50 [3]: 49 nM; IC50 [11]: > 5000 nM; clearance [12]: 118 mL/min/kg; AUC [13]: 7020 ng·h/mL; MTD at 120 h [14]: < 10 mg/kg
N#C/N=C(\NCCCCC[C@@H](Cc1ccccc1)C(=O)NOC1CCCCC1)Nc1ccncc1 | 0.32 nM | 5.3 nM | Stability [15]: Unstable
O=C(CCCCCCNc1c(Nc2ccncc2)c(=O)c1=O)N(OCCN1CCOCC1)C1CCCCC1 | 0.03 nM |  | 
N#C/N=C(\NCCCCCS(=O)(=O)N(OCCN1CCOCC1)C1CCCCC1)Nc1ccncc1 | 0.011 nM | 0.036 nM | 
O=C1C(=O)C(Nc2ccncc2)C1NCCCCCC(=O)N(Cc1ccccc1)OCCN1CCOCC1 (configuration not stated) | 0.68 nM | 23 nM | 
O=C(NCCCCCCC(=O)N(OCCN1CCOCC1)C1CCCCC1)NCc1cccnc1 | 0.27 nM | 0.37 nM | 
N#C/N=C(\NCCCCCCC(=O)N(Cc1ccccc1)OC1CCCCC1)Nc1ccncc1 | 0.055 nM | 1 nM | IC50 [3]: 38.5 nM
N#CNC(=Nc1ccncc1)NCCCCCCS(=O)(=O)N(OCCN1CCOCC1)C1CCCCC1 |  |  | MTD at 120 h [5]: < 10 mg/kg; Cmax [6]: 14100 ng/mL; Vd [7]: 1.28 L/kg; Activity [16]: Toxic; half-life [8]: 10.8 min; Tmax [10]: 4.8 min; Activity [17]: Non-toxic; IC50 [3]: 0.3 nM; clearance [12]: 81.8 mL/min/kg; AUC [13]: 10200 ng·h/mL; Activity [18]: Non-toxic; MTD at 120 h [14]: < 10 mg/kg
N#C/N=C(\NCCCCCCCC(=O)N(Cc1ccccc1)OCCN1CCOCC1)Nc1ccncc1 | 0.01 nM |  | IC50 [3]: 4.4 nM
N#CNC(=Nc1ccncc1)NCCCCCCC(=O)NOC1CCCCC1 | 35 nM | 940 nM | IC50 [3]: 1.1 nM
N#C/N=C(\NCCCCCCS(=O)(=O)N(CCCN1CCOCC1)C1CCC1)Nc1ccncc1 | 0.091 nM | 0.1 nM | 
